Screening data (PubChem)
Most compounds without a hit are left out; they make up all but 4.9% or so of the library.
NPY-Y1 antag – NPY-Y1 (human) receptor antagonism; inhibition, % at 3.6 µM; HEK293-CNG Y1 cells, membrane potential fluorescence; NPY at EC95, then isoproterenol; P25929; hit rate 1% among 200,000;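 active means inhibition above the campaign mean inhibition of all tested compounds plus 3 SD, cut at about 20% in these data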;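 further: 0% = DMSO wells given NPY plus isoproterenol and 100% = isoproterenol alone without NPY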
Target sequence (P25929 whole entry, looked up): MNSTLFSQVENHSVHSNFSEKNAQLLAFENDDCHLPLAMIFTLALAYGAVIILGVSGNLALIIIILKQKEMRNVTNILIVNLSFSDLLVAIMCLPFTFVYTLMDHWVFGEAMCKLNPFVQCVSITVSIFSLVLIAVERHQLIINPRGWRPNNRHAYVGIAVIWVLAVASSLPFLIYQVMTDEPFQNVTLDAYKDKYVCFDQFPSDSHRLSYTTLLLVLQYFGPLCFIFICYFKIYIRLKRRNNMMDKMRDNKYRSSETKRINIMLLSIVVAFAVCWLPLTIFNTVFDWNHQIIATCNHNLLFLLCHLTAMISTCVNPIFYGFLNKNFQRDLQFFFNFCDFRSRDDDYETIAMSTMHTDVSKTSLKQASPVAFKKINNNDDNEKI
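System: HEK293 cells with Y1 receptor plus CNG channel / Probe or stimulus: NPY 25 nM then isoproterenol 1 µM plus Ro 20-1724 25 µM / Compound: one concentration, 3.6 µM, in 0.4% DMSO / Schedule: compound incubation 1 h at room temperature, readout 45 min post-stimulation / Measured by: membrane potential fluorescence / Read-out: % inhibition of NPY effect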
NPY Y2 blocker – blocks the human neuropeptide Y Y2 receptor; NPY-Y2 expressing cells, antagonist mode; inhibition, % at 2.7 µM; hit rate 0.99% among 140,000; AID 793; in the data active means inhibition above about 17%;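 further: 0% = vehicle with agonist challenge and 100% = reference antagonist with challenge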
NPY2 pot ag – potentiators or agonists of human neuropeptide Y receptor Y2; P49146; cells expressing NPY-Y2, potentiator/agonist read-out; activation, % at 3.6 µM; hit rate 0.45% among 220,000; AID 1359; in the data active means activation above about 27%;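 further: cells stimulated with NPY near EC25 plus isoproterenol at EC100; 0% = vehicle plus submaximal agonist and 100% = vehicle plus saturating agonist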
RAM inhibit – yeast RAM network inhibition; hit rate 1.8% among 190,000; AID 868; S. cerevisiae dse1pr::URA3 reporter, 5-FOA growth OD615, 2 d; analog-sensitive cbk1-as2 kinase mutant strain; inhibition, % at 50 µM;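 active means inhibition above a set limit, 3 SD over mean compound inhibition, cut at about 8.4% in these data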;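 further: 0% = DMSO-only wells with no growth and 100% = 10 µM 1-NA-PP1 full growth; inhibition rescues growth on 5-FOA so higher OD means more RAM inhibition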
NPY-Y1 PAM-ag – potentiates or activates human NPY-Y1 receptor; P25929; NPY-Y1 expressing cells, potentiator/agonist activation; activation, % at 3.6 µM; hit rate 0.37% among 220,000; AID 1304; in the data active means activation above about 33%, passing the limit was not always enough;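 further: cells stimulated with NPY at EC10 then isoproterenol at EC100; 0% = low agonist plus stimulus and 100% = saturating agonist plus stimulus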
WT yeast gro inh – growth inhibition of WT yeast, mitochondrial fusion screen. mitochondrial fusion phenotypic screen, WT strain. inhibition, % at 10 µM. hit rate 2.1% among 190,000. AID 1362; in the data active means inhibition above about 58%; tested in S. cerevisiae
Numbers without * were called inactive; nt = no result shown.

SMILES	NPY-Y1 antag	NPY Y2 blocker	NPY2 pot ag	RAM inhibit	NPY-Y1 PAM-ag	WT yeast gro inh
O=C(Oc1cccnc1)c1ccc(Cl)c(Cl)c1	0	6	-7	-1	-23	96*
CC(C)CCN(C(=S)Nc1cccc(F)c1)C(C)c1cccs1 (configuration not stated)	2	nt	17	-1	13	59*
COc1ccccc1N1CCN(C(=O)c2ccc3[nH]c4c(c3c2)CCCC4)CC1	1	2	-6	4	8	39
CCCCCc1cc(O)c2c(C)cc(=O)oc2c1	-6	7	29	6	37	-1
COc1ccccc1NC(=S)N1CCC(c2nc3cc(C)c(C)cc3[nH]2)CC1	3	3	-17	1	6	-13
CCN(C(=O)COc1cc(=O)n(CC)c2ccccc12)c1cc(Cl)ccc1OC	23*	17*	-25	-1	-15	21
CN(C)C(=S)Nc1nc2ccccc2s1	-9	nt	30	2	2	74*
CC(Sc1nnc(NC(=O)c2cc3ccccc3oc2=O)s1)c1ccccc1 (configuration not stated)	5	3	-1	2	7	-29
CC(C)(C)c1nc(SCC(=O)NCc2ccco2)c2ccccc2n1	4	8	-7	2	-6	-36
Cc1ccc(-n2nnnc2SCc2nnc(-c3ccccc3Br)o2)cc1	3	7	-4	10*	-6	22
COc1cc(/C=N\Nc2nc3ccccc3[nH]2)cc(OC)c1OC	2	1	-5	0	-20	48
O=C(O)CN1C(=O)c2cccc(Oc3ccc(Cl)cc3)c2C1=O	-2	0	-4	1	0	-4
Cc1cc(C(=O)Nn2c(C3CCCCC3)nc3ccccc3c2=O)ccc1[N+](=O)[O-]	-1	-1	8	2	-12	74*
Cc1ccc(S(=O)(=O)N2CCC(C(=O)NCCc3ccc(S(N)(=O)=O)cc3)CC2)cc1	0	1	7	8.9*	14	3
CCn1c(CNC(=O)Cc2ccc(OC)cc2)nnc1SCC(=O)Nc1ccc(C(=O)O)cc1	-2	nt	-12	8.8*	-10	13
Cc1ccc(/C=C/C(=O)Nc2ccc([N+](=O)[O-])cc2)o1	2	4	-9	5	22	8
CC(C)NC(=O)CNc1ccc(C(F)(F)F)cc1[N+](=O)[O-]	-3	nt	2	3	-8	1
Cc1nc(NC(=S)NC(=O)c2ccccc2)sc1C(=O)N(C)C	2	3	1	1	-13	38
Cc1cc(CN2CCN(CCC#N)CC2)c(O)c(C2(C)CCCCC2)c1	3	2	-20	-2	-14	84*
O=C1SC(SCc2ccccc2)=N/C1=C\c1ccc(C(=O)O)cc1	6	nt	-2	2	-8	0
C/C=C/Cn1c(SC)nc2c1c(=O)[nH]c(=O)n2C	0	2	-14	1	0	-9
COc1ccc(C(=O)Nc2cccc(C(C)=O)c2)cc1S(=O)(=O)N1CCOCC1	5	-1	-25	2	-18	5
O=C(N/N=C/c1cn(-c2cccs2)nc1-c1ccccc1)c1ccccc1O	-9	0	3	1	21	60*
CCC(C)Nc1nc2c(C)cccn2c(=O)c1C=Nc1ccc(OC)cc1 (configuration not stated)	5	nt	4	2	13	20
N#Cc1c(-c2cccnc2)c2c([nH]c1=S)CCCC2	-11	1	10	2	-5	91*
SMILES	NPY-Y1 antag	NPY Y2 blocker	NPY2 pot ag	RAM inhibit	NPY-Y1 PAM-ag	WT yeast gro inh
CCOC(=O)c1c(NC(=O)C2COc3ccccc3O2)sc2c1CC(C)(C)NC2(C)C (configuration not stated)	45*	21*	-41	1	-127	48
CC(=O)Nc1nc2ccccc2n1Cc1ccccc1Cl	nt	nt	-10	nt	17	nt
O=S(=O)(NCc1ccncc1)c1ccc(S(=O)(=O)NCC2CCCO2)cc1 (configuration not stated)	-4	-1	12	0	-1	11
Nc1nc2sc3c(c2c(=O)s1)CCCC3	5	1	17	-1	6	35
CCOc1ccc(N(CC(=O)Nc2cccc(N(C)S(C)(=O)=O)c2)S(=O)(=O)c2ccccc2)cc1	-1	1	3	9.6*	14	-2
COc1ccccc1OCC(=O)OCC(=O)Nc1sccc1C(N)=O	-3	5	-1	4	0	-15
CCOc1ccc(N/C(SCc2cccc([N+](=O)[O-])c2)=C(/C#N)C(N)=O)cc1	-9	nt	8	6	5	25
CC1CCN(S(=O)(=O)c2ccc(NC(=O)Cc3cccs3)cc2)CC1	4	4	-10	9.1*	12	10
O=C(/C=C/c1ccc(N2CCCCC2)c([N+](=O)[O-])c1)c1ccc(O)cc1	-2	nt	18	8.6*	20	91*
O=C(CCCCCn1c(SCC(=O)c2ccccc2)nc2ccccc2c1=O)NCc1ccco1	10	10	-15	8	-12	10
C=CCOc1ccc(/C=C2\C(=N)N3N=C(S(=O)(=O)CC)SC3=NC2=O)cc1OC	3	nt	3	9.6*	-12	-9
Cc1c(C(=O)NCc2ccc3c(c2)OCO3)oc2ccccc12	12	15	-23	2	-57	28
CN=Cc1nc(-c2ccccc2)oc1O	5	1	9	0	-28	11
Cc1ccc(C2CC(c3cccs3)=NN2C(=O)c2ccc(Br)o2)cc1 (configuration not stated)	4	7	-19	-1	-14	64*
O=C(CSCC(=O)N1CCCCC1)Nc1nc(-c2ccccc2)c(-c2ccccc2)s1	-1	2	-2	4	8	60*
COC(=O)COc1ccc2c(-c3ccc(OC)cc3)cc(=O)oc2c1	2	5	98*	5	98*	4
c1ccc(CSc2nnc(-c3sccc3-n3cccc3)o2)cc1	14	7	-23	8.7*	-12	23
Cc1cc(OCC(=O)Nc2ccc(N3CCCC3)cc2)cc(C)c1Cl	2	4	-10	2	1	-5
COc1cccc(Nc2cc(C)nc3nc(C)nn23)c1	6	0	-3	2	13	-2
CSc1nc(-c2ccco2)nn1S(=O)(=O)c1ccccc1	24*	7	6	1	-39	-2
COc1cccc(-n2nc(C(N)=O)c(O)cc2=O)c1	0	nt	-2	-1	-18	1
O=C(O)c1ccc(C[n+]2c(-c3ccccc3)csc2Nc2ccccc2)cc1	-2	3	9	7	19	12
Cc1cc(C)cc(OCC(=O)NNC(=O)c2cc3ccccc3o2)c1	3	11	2	7	-29	4
Cc1noc(C)c1C(=O)OCC(=O)Nc1cc(Cl)ccc1Oc1ccccc1	23*	22*	-16	11*	-20	5
